Reference: ChEMBL document CHEMBL1641462, “Synthesis and in vivo evaluation of ¹⁸F-fluoroethyl GF120918 and XR9576 as positron emission tomography probes for assessing the function of drug efflux transporters” (Bioorg Med Chem, 2011)

Tests used:
Spleen [1] = experiment: Biodistribution in FVB mouse spleen assessed per gram of tissue at 1 to 4.8 MBq, iv after 30 mins; type: ADME, organism-based; settings: in vivo, 0.5 h
How it was run: (§1)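 Male FVB mice (8–10 weeks, 25–29 g) given tracer 1.0–4.8 MBq/7.1–34 pmol iv; killed by cervical dislocation at set times (n = 4 per group). Blood by heart puncture; tissues dissected, weighed and gamma counted. Radioactivity decay-corrected to injection time, expressed as %ID/g, mean ± SD.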

Spleen [2] = experiment: Biodistribution in FVB mouse spleen assessed per gram of tissue at 1 to 4.8 MBq, iv after 90 mins; type: ADME, organism-based; settings: in vivo, 1.5 h; how it was run: as §1
Bone [3] = experiment: Biodistribution in FVB mouse bone assessed per gram of tissue at 1 to 4.8 MBq, iv after 5 mins; type: ADME, organism-based, Bone element; settings: in vivo
How it was run: (§2)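 Male FVB mice (8–10 weeks, 25–29 g) received tracer iv (1.0–4.8 MBq, 7.1–34 pmol). Killed by cervical dislocation at 5, 15, 30, 60 or 90 min. Blood taken by heart puncture; tissues dissected, weighed and gamma-counted. Activity decay-corrected to injection time and given as %ID/g; mean ± SD, n = 4 per time point.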

Heart [4] = experiment: Biodistribution in FVB mouse heart assessed per gram of tissue at 1 to 4.8 MBq, iv after 30 mins; type: ADME, organism-based; settings: in vivo, 0.5 h; how it was run: as §2
Lung [5] = experiment: Biodistribution in FVB mouse lung assessed per gram of tissue at 1 to 4.8 MBq, iv after 60 mins; type: ADME, organism-based; settings: in vivo, 1 h; how it was run: as §2
[6] = Biodistribution in FVB mouse small intestine assessed per gram of tissue at 1 to 4.8 MBq, iv after 5 mins; type: ADME, organism-based; settings: in vivo; how it was run: as §1
Brain [7] = experiment: Biodistribution in FVB mouse brain assessed per gram of tissue at 1 to 4.8 MBq, iv after 5 mins; type: ADME, organism-based; settings: in vivo; how it was run: as §2
Brain [8] = experiment: Biodistribution in FVB mouse brain assessed per gram of tissue at 1 to 4.8 MBq, iv after 90 mins; type: ADME, organism-based; settings: in vivo, 1.5 h; how it was run: as §2
Brain [9] = experiment: Biodistribution in P-gp/BCRP knockout mouse brain at 3.3 to 4.9 MBq, iv after up to 60 mins; type: ADME, organism-based; settings: in vivo, 1 h
Blood [10] = experiment: Biodistribution in FVB mouse blood assessed per gram of tissue at 1 to 4.8 MBq, iv after 60 mins; type: ADME, organism-based; settings: in vivo, 1 h; how it was run: as §2
Blood [11] = experiment: AUC (0 to 60 mins) in BCRP knockout mouse blood at 2.8 to 5.6 MBq, iv; type: ADME, tissue-based
How it was run: (§3)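 Small-animal PET in male wild-type and knockout mice under isoflurane (1.0–1.5%), prone on the scanner bed. Tracer (2.8–5.6 MBq, 20–40 pmol) given iv, with or without co-injected GF120918 at 5 mg/kg. Dynamic 60-min list-mode scan. Decay-corrected SUV read from ROIs on brain, and on the ventricular cavity for blood. AUC taken over 0–60 min in SUV·min; n = 4 per group.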

Kidney [12] = experiment: Biodistribution in FVB mouse kidney assessed per gram of tissue at 1 to 4.8 MBq, iv after 15 mins; type: ADME, organism-based; settings: in vivo, 0.25 h; how it was run: as §2
Liver [13] = experiment: Biodistribution in FVB mouse liver assessed per gram of tissue at 1 to 4.8 MBq, iv after 60 mins; type: ADME, organism-based; settings: in vivo, 1 h; how it was run: as §2
[14] = Biodistribution in FVB mouse small intestine assessed per gram of tissue at 1 to 4.8 MBq, iv after 60 mins; type: ADME, organism-based; settings: in vivo, 1 h; how it was run: as §1
Brain [15] = experiment: AUC (0 to 60 mins) in wild type mouse brain at 2.8 to 5.6 MBq, iv co-administered with GF120918; type: ADME, organism-based; settings: in vivo; how it was run: as §3
Blood [16] = experiment: AUC (0 to 60 mins) in P-gp knockout mouse blood at 2.8 to 5.6 MBq, iv; type: ADME, tissue-based; how it was run: as §3
Lung [17] = experiment: Biodistribution in FVB mouse lung assessed per gram of tissue at 1 to 4.8 MBq, iv after 15 mins; type: ADME, organism-based; settings: in vivo, 0.25 h; how it was run: as §2
Spleen [18] = experiment: Biodistribution in FVB mouse spleen assessed per gram of tissue at 1 to 4.8 MBq, iv after 5 mins; type: ADME, organism-based; settings: in vivo; how it was run: as §1
Kidney [19] = experiment: Biodistribution in FVB mouse kidney assessed per gram of tissue at 1 to 4.8 MBq, iv after 90 mins; type: ADME, organism-based; settings: in vivo, 1.5 h; how it was run: as §2
Heart [20] = experiment: Biodistribution in FVB mouse heart assessed per gram of tissue at 1 to 4.8 MBq, iv after 90 mins; type: ADME, organism-based; settings: in vivo, 1.5 h; how it was run: as §2
Liver [21] = experiment: Biodistribution in FVB mouse liver assessed per gram of tissue at 1 to 4.8 MBq, iv after 30 mins; type: ADME, organism-based; settings: in vivo, 0.5 h; how it was run: as §2
Pancreas [22] = experiment: Biodistribution in FVB mouse pancreas assessed per gram of tissue at 1 to 4.8 MBq, iv after 5 mins; type: ADME, organism-based; settings: in vivo; how it was run: as §1
Blood [23] = experiment: Biodistribution in FVB mouse blood assessed per gram of tissue at 1 to 4.8 MBq, iv after 5 mins; type: ADME, organism-based; settings: in vivo; how it was run: as §2
Muscle tissue [24] = experiment: Biodistribution in FVB mouse muscle assessed per gram of tissue at 1 to 4.8 MBq, iv after 30 mins; type: ADME, organism-based; settings: in vivo, 0.5 h; how it was run: as §2
Bone [25] = experiment: Biodistribution in FVB mouse bone assessed per gram of tissue at 1 to 4.8 MBq, iv after 30 mins; type: ADME, organism-based, Bone element; settings: in vivo, 0.5 h; how it was run: as §2
Brain [26] = experiment: AUC (0 to 60 mins) in wild type mouse brain at 2.8 to 5.6 MBq, iv; type: ADME, organism-based; settings: in vivo; how it was run: as §3
Spleen [27] = experiment: Biodistribution in FVB mouse spleen assessed per gram of tissue at 1 to 4.8 MBq, iv after 15 mins; type: ADME, organism-based; settings: in vivo, 0.25 h; how it was run: as §1
Pancreas [28] = experiment: Biodistribution in FVB mouse pancreas assessed per gram of tissue at 1 to 4.8 MBq, iv after 90 mins; type: ADME, organism-based; settings: in vivo, 1.5 h; how it was run: as §1
Muscle tissue [29] = experiment: Biodistribution in FVB mouse muscle assessed per gram of tissue at 1 to 4.8 MBq, iv after 5 mins; type: ADME, organism-based; settings: in vivo; how it was run: as §2
Pancreas [30] = experiment: Biodistribution in FVB mouse pancreas assessed per gram of tissue at 1 to 4.8 MBq, iv after 30 mins; type: ADME, organism-based; settings: in vivo, 0.5 h; how it was run: as §1
Muscle tissue [31] = experiment: Biodistribution in FVB mouse muscle assessed per gram of tissue at 1 to 4.8 MBq, iv after 60 mins; type: ADME, organism-based; settings: in vivo, 1 h; how it was run: as §2
Brain [32] = experiment: Ratio of AUC (0 to 60 mins) in P-gp/BCRP knockout mouse brain to AUC (0 to 60 mins) in wild type mouse brain at 2.8 to 5.6 MBq, iv; type: ADME, organism-based; settings: in vivo
Heart [33] = experiment: Biodistribution in FVB mouse heart assessed per gram of tissue at 1 to 4.8 MBq, iv after 15 mins; type: ADME, organism-based; settings: in vivo, 0.25 h; how it was run: as §2
Lung [34] = experiment: Biodistribution in FVB mouse lung assessed per gram of tissue at 1 to 4.8 MBq, iv after 90 mins; type: ADME, organism-based; settings: in vivo, 1.5 h; how it was run: as §2
Blood [35] = experiment: Biodistribution in FVB mouse blood assessed per gram of tissue at 1 to 4.8 MBq, iv after 30 mins; type: ADME, organism-based; settings: in vivo, 0.5 h; how it was run: as §2
Brain [36] = experiment: AUC (0 to 60 mins) in P-gp knockout mouse brain at 2.8 to 5.6 MBq, iv; type: ADME, organism-based; settings: in vivo; how it was run: as §3
Brain [37] = experiment: Biodistribution in BCRP knockout mouse brain at 3.3 to 4.9 MBq, iv after up to 60 mins; type: ADME, organism-based; settings: in vivo, 1 h
Pancreas [38] = experiment: Biodistribution in FVB mouse pancreas assessed per gram of tissue at 1 to 4.8 MBq, iv after 60 mins; type: ADME, organism-based; settings: in vivo, 1 h; how it was run: as §1

| SMILES | Drug uptake (Spleen [1]) | Drug uptake (Spleen [2]) | Drug uptake (Bone [3]) | Drug uptake (Heart [4]) | Drug uptake (Lung [5]) | Drug uptake [6] | Drug uptake (Brain [7]) | Drug uptake (Brain [8]) | Activity (Brain [9]) | Drug uptake (Blood [10]) | AUC (Blood [11]) | Drug uptake (Kidney [12]) | Drug uptake (Liver [13]) | Drug uptake [14] | AUC (Brain [15]) | AUC (Blood [16]) | Drug uptake (Lung [17]) | Drug uptake (Spleen [18]) | Drug uptake (Kidney [19]) | Drug uptake (Heart [20]) | other results |
| --- | --- | --- | --- | --- | --- | --- | --- | --- | --- | --- | --- | --- | --- | --- | --- | --- | --- | --- | --- | --- | --- |
| COc1cc2c(cc1OC)CN(CCc1ccc(NC(=O)c3cccc4c(=O)c5cccc(OCC[18F])c5[nH]c34)cc1)CC2 | 5.82 % ID/g | 4.71 % ID/g | 1.99 % ID/g | 1.38 % ID/g | 6.16 % ID/g | 4.51 % ID/g | 0.18 % ID/g | 0.13 % ID/g | Active | 0.4 % ID/g | 25.3 SUV·min | 24.17 % ID/g | 11.6 % ID/g | 12.48 % ID/g | 30.2 SUV·min | 23.5 SUV·min | 13.32 % ID/g | 4.76 % ID/g | 19.98 % ID/g | 0.85 % ID/g | Drug uptake (Liver [21]): 5.35 % ID/g; Drug uptake (Pancreas [22]): 6.12 % ID/g; Drug uptake (Blood [23]): 1.39 % ID/g; Drug uptake (Muscle tissue [24]): 0.62 % ID/g; Drug uptake (Bone [25]): 1.63 % ID/g; SUV (Brain [26]): 4.4; Drug uptake (Spleen [27]): 5.34 % ID/g; Drug uptake (Pancreas [28]): 15.21 % ID/g; Drug uptake (Muscle tissue [29]): 1.75 % ID/g; Drug uptake (Pancreas [30]): 11.15 % ID/g; Drug uptake (Muscle tissue [31]): 0.53 % ID/g; Ratio AUC (Brain [32]): 9; Drug uptake (Heart [33]): 2.43 % ID/g; Drug uptake (Lung [34]): 4.09 % ID/g; Drug uptake (Blood [35]): 0.65 % ID/g; SUV (Brain [36]): 10.6; Activity (Brain [37]): Active; Drug uptake (Pancreas [38]): 15.14 % ID/g |
| COc1cc(NC(=O)c2cnc3ccccc3c2)c(C(=O)Nc2ccc(CCN3CCc4cc(OC)c(OCC[18F])cc4C3)cc2)cc1OC | 6.34 % ID/g | 7.42 % ID/g | 2.17 % ID/g | 2.86 % ID/g | 16.06 % ID/g | 5.67 % ID/g | 0.13 % ID/g | 0.1 % ID/g | Active | 0.61 % ID/g | 42.2 SUV·min | 16.09 % ID/g | 25.4 % ID/g | 22.42 % ID/g | 28.1 SUV·min | 45 SUV·min | 20.55 % ID/g | 5.12 % ID/g | 10.17 % ID/g | 1.74 % ID/g | Drug uptake (Liver [21]): 23.23 % ID/g; Drug uptake (Pancreas [22]): 6.05 % ID/g; Drug uptake (Blood [23]): 1.39 % ID/g; Drug uptake (Muscle tissue [24]): 1.04 % ID/g; Drug uptake (Bone [25]): 1.45 % ID/g; SUV (Brain [26]): 4; Drug uptake (Spleen [27]): 6.73 % ID/g; Drug uptake (Pancreas [28]): 13.56 % ID/g; Drug uptake (Muscle tissue [29]): 2.23 % ID/g; Drug uptake (Pancreas [30]): 8.56 % ID/g; Drug uptake (Muscle tissue [31]): 0.92 % ID/g; Ratio AUC (Brain [32]): 8.3; Drug uptake (Heart [33]): 3.49 % ID/g; Drug uptake (Lung [34]): 15.76 % ID/g; Drug uptake (Blood [35]): 0.63 % ID/g; SUV (Brain [36]): 9.1; Activity (Brain [37]): Active; Drug uptake (Pancreas [38]): 12.45 % ID/g |
